From BindingDB's records for doi:10.1021/acs.jmedchem.1c00739 (2021)

Target: Protein kinase C alpha type (Homo sapiens, UniProt P17252)
Assay: Displacement of [3H]-PDBu from recombinant human PKCalpha at 30 uM by scintillation counter method relative to control
Outline: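 Competition of 2 nM [3H]PDBu by test ligand at a single fixed concentration (value in line); 50 mM Tris-HCl pH 7.4, 100 μg/mL porcine brain phosphatidylserine, 5 mg/mL bovine IgG, 0.003% Tx-100, 20 ng/tube enzyme; 0.1 mM Ca2+ for PKCα, 1 mM EGTA for PKCε. 5 min at 37 °C, PEG precipitation, bound and free counted separately; nonspecific with 10 μM cold PDBu; triplicates.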

With `Cc1ccc(-c2cn(CC3(CO)C/C(=C\CC(CC(C)C)CC(C)C)C(=O)O3)nn2)cc1` (stereo unspecified) the Inhibition was 21%.
